From ChEMBL document CHEMBL3351969, “Chalcone based azacarboline analogues as novel antitubulin agents: design, synthesis, biological evaluation and molecular modelling studies” (Eur J Med Chem, 2014)
Structures can show the parent of a compound that is named as a salt. Each block holds one compound with its values, some of them ahead of it. Active and inactive are the calls of the source. The calls are words filed in the database; no cut-off is given here.

Tests used:
[1] = Cytotoxicity against human HCT116 cells assessed as growth inhibition after 48 hrs by sulforhodamine B assay; type: functional, cell-based; settings: HCT-116, 48 h
In short: (§1)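 SRB growth assay with compound dilutions over several concentrations. Cells were pre-grown 24 h at 37°C in a CO2 incubator, then exposed for 48 h. Cells were fixed with 50% TCA (1 h, 4°C) and stained with 0.4% SRB in 1% acetic acid for 30 min. Bound dye was solubilised in 0.01 M Tris-HCl (pH 10.4) and read at 540 nm. Percent inhibition versus untreated (blank-subtracted) was used to calculate IC50.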

COLO 205 [2] = test: Cytotoxicity against human COLO205 cells assessed as growth inhibition at 50 uM after 48 hrs by sulforhodamine B assay; type: functional; settings: COLO 205, 48 h, read-out: GI
In short: (§2)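 Single-point SRB screen at 50 µM. Cells were seeded and grown 24 h at 37°C in a CO2 incubator, then exposed to compound in complete medium for 48 h. Cells were fixed with 50% TCA for 1 h at 4°C, water-washed, and stained with 0.4% SRB in 1% acetic acid for 30 min. After 1% TCA washes, dye was dissolved in Tris-HCl (0.01 M, pH 10.4) and OD read at 540 nm.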

A549 [3] = test: Cytotoxicity against human A549 cells assessed as growth inhibition at 50 uM after 48 hrs by sulforhodamine B assay; type: functional; settings: for inhibition of growth at 50 µM: A549, 48 h, read-out: GI; in short: as §2
COLO 205 [4] = test: Cytotoxicity against human COLO205 cells assessed as growth inhibition after 48 hrs by sulforhodamine B assay; type: functional, cell-based; settings: COLO 205, 48 h; in short: as §1
[5] = Cytotoxicity against human HCT116 cells assessed as growth inhibition at 50 uM after 48 hrs by sulforhodamine B assay; type: functional; settings: HCT-116, 48 h, read-out: GI; in short: as §2
THP-1 [6] = test: Cytotoxicity against human THP1 cells assessed as growth inhibition at 50 uM after 48 hrs by sulforhodamine B assay; type: functional; settings: THP-1, 48 h, read-out: GI; in short: as §2
Tubulin = test: Inhibition of tubulin (unknown origin) polymerization after 1 hr by spectrophotometry; type: protein-complex assay, Homo sapiens
In short: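 Kit tubulin (10 mg in 1 mL general tubulin buffer plus 10 µL of 100 mM GTP) was held at 4°C. Compounds came from a 100 µM DMSO stock diluted to 50, 25 and 10 µM (pre-assay dilutions). Compound was pre-warmed in plate wells 2 min at 37°C before adding tubulin diluted in polymerization buffer (general buffer, glycerol buffer, GTP).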

THP-1 [7] = test: Cytotoxicity against human THP1 cells assessed as growth inhibition after 48 hrs by sulforhodamine B assay; type: functional, cell-based; settings: THP-1, 48 h; in short: as §1
A549 [8] = test: Cytotoxicity against human A549 cells assessed as growth inhibition at 1 uM after 48 hrs by sulforhodamine B assay; type: functional; settings: A549, 48 h, read-out: GI
THP-1 [9] = test: Disruption of microtubule organization in human THP1 cells at 1 uM after 48 hrs by immunofluorescence technique; type: cell-based
[10] = Cytotoxicity against human HCT116 cells assessed as growth inhibition at 1 uM after 48 hrs by sulforhodamine B assay; type: functional; settings: HCT-116, 48 h, read-out: GI
THP-1 [11] = test: Cytotoxicity against human THP1 cells assessed as growth inhibition at 1 uM after 48 hrs by sulforhodamine B assay; type: functional; settings: THP-1, 48 h, read-out: GI
COLO 205 [12] = test: Cytotoxicity against human COLO205 cells assessed as growth inhibition at 1 uM after 48 hrs by sulforhodamine B assay; type: functional; settings: COLO 205, 48 h, read-out: GI
THP-1 [13] = test: Disruption of microtubule organization in human THP1 cells at 5 uM after 48 hrs by immunofluorescence technique; type: cell-based
In short: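 THP-1 cells were exposed to 1 µM paclitaxel or 5 µM test agent for 48 h, alongside untreated controls. Microtubules and unassembled tubulin were immunostained (green) and DNA was stained with DAPI. Microtubule organisation was examined by confocal microscopy.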

IC50 (Tubulin): 8.97 µM
Structure (SMILES): CC(=O)n1c2ccccc2c2cc(-c3cccc4ccccc34)nnc21
IC50 [1]: 4.36 µM | inhibition of growth at 50 µM (COLO 205 [2]): 83% | growth inhibition (GI) (A549 [3]): inactive | IC50 (COLO 205 [4]): 5.74 µM | inhibition of growth at 50 µM [5]: 80% | inhibition of growth at 50 µM (THP-1 [6]): 89% | IC50 (THP-1 [7]): 2.39 µM

Structure (SMILES): CC(=O)O[C@H]1C(=O)[C@@]2(C)[C@H]([C@H](OC(=O)c3ccccc3)[C@]3(O)C[C@H](OC(=O)[C@H](O)[C@@H](NC(=O)c4ccccc4)c4ccccc4)C(C)=C1C3(C)C)[C@]1(OC(C)=O)CO[C@@H]1C[C@@H]2O [PACLITAXEL]
inhibition of growth at 1 µM (A549 [8]): 70% | Activity (THP-1 [9]): Active

Structure (SMILES): COc1cccc2c1C(=O)c1c(O)c3c(c(O)c1C2=O)C[C@@](O)(C(=O)CO)C[C@@H]3O[C@H]1C[C@H](N)[C@H](O)[C@H](C)O1 [DOXORUBICIN HYDROCHLORIDE]
inhibition of growth at 1 µM [10]: 66% | inhibition of growth at 1 µM (THP-1 [11]): 71% | inhibition of growth at 1 µM (COLO 205 [12]): 72%

IC50 (Tubulin): 8.91 µM
Structure (SMILES): CC(=O)n1c2ccccc2c2cc(-c3ccc4ccccc4c3)nnc21
IC50 [1]: 4.44 µM | inhibition of growth at 50 µM (COLO 205 [2]): 82% | growth inhibition (GI) (A549 [3]): inactive | IC50 (COLO 205 [4]): 5.76 µM | inhibition of growth at 50 µM [5]: 81% | inhibition of growth at 50 µM (THP-1 [6]): 89% | IC50 (THP-1 [7]): 2.41 µM

IC50 (Tubulin): 4.92 µM
Structure (SMILES): COc1ccc(-c2cc3c4ccccc4n(C(C)=O)c3nn2)cc1OC
IC50 [1]: 4.4 µM | inhibition of growth at 50 µM (COLO 205 [2]): 82% | inhibition of growth at 50 µM (A549 [3]): 12% | IC50 (COLO 205 [4]): 5.69 µM | inhibition of growth at 50 µM [5]: 80% | inhibition of growth at 50 µM (THP-1 [6]): 90% | IC50 (THP-1 [7]): 2.33 µM

IC50 (Tubulin): 2.41 µM
Structure (SMILES): COc1cc(-c2cc3c4ccccc4n(C(C)=O)c3nn2)cc(OC)c1OC
IC50 [1]: 2.89 µM | inhibition of growth at 50 µM (COLO 205 [2]): 89% | inhibition of growth at 50 µM (A549 [3]): 20% | IC50 (COLO 205 [4]): 4.15 µM | Activity (THP-1 [13]): Active | inhibition of growth at 50 µM [5]: 86% | inhibition of growth at 50 µM (THP-1 [6]): 99% | IC50 (THP-1 [7]): 1.13 µM

Structure (SMILES): CC(=O)n1c2cccc(Cl)c2c2cc(-c3cccc4ccccc34)nnc21
IC50 [1]: 15.7 µM | inhibition of growth at 50 µM (COLO 205 [2]): 40% | inhibition of growth at 50 µM (A549 [3]): 18% | IC50 (COLO 205 [4]): 18 µM | inhibition of growth at 50 µM [5]: 44% | inhibition of growth at 50 µM (THP-1 [6]): 65% | IC50 (THP-1 [7]): 14.1 µM

Structure (SMILES): CC(=O)n1c2ccccc2c2cc(-c3ccc[nH]3)nnc21
IC50 [1]: 6.14 µM | inhibition of growth at 50 µM (COLO 205 [2]): 68% | inhibition of growth at 50 µM (A549 [3]): 12% | IC50 (COLO 205 [4]): 7.23 µM | inhibition of growth at 50 µM [5]: 72% | inhibition of growth at 50 µM (THP-1 [6]): 78% | IC50 (THP-1 [7]): 4.28 µM

Structure (SMILES): COc1ccc(-c2cc3c4c(Cl)cccc4n(C(C)=O)c3nn2)cc1
IC50 [1]: 16.9 µM | inhibition of growth at 50 µM (COLO 205 [2]): 39% | inhibition of growth at 50 µM (A549 [3]): 14% | IC50 (COLO 205 [4]): 18.2 µM | inhibition of growth at 50 µM [5]: 36% | inhibition of growth at 50 µM (THP-1 [6]): 60% | IC50 (THP-1 [7]): 14.9 µM
